The values below come from ChEMBL document CHEMBL1149108, “Arecoline tripeptide inhibitors of proteasome” (J Med Chem, 2004).

Data set [1] addresses Proteasome. In words: Inhibitory activity was evaluated against chymotrypsin-like enzyme. Type of data set: subcellular. The method, boiled down:
(§1)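 Proteasome partially purified from lymphoblastoid cell lines, affinity-purified and dialysed against 25 mM Tris-HCl pH 7.5. Enzyme untreated or pretreated with 0.01-20 µM compound, then incubated 30 min at 37 °C in activity buffer with fluorogenic substrate: Suc-LLVY-AMC for chymotrypsin-like, Boc-LRR-AMC for trypsin-like. Fluorescence read at ex 360/em 465 nm; IC50 derived.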

In data set [2] the target is Proteasome. In words: Inhibitory activity was evaluated against trypsin-like (proteasome) enzyme. Type of data set: subcellular. The method in brief: as §1
For data set [3], the system named is Proteasome. In words: Inhibitory activity was evaluated against postacid PGPH active site. Type of data set: subcellular. The method in brief: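 Postacidic (PGPH) activity measured with Ac-YVAD-AMC on partially purified, affinity-purified lymphoblastoid proteasome in 25 mM Tris-HCl pH 7.5. Enzyme untreated or pretreated with 0.01-20 µM compound, then substrate added for 30 min at 37 °C in activity buffer. Fluorescence read at ex 360/em 465 nm; IC50 calculated.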

Data set [4] can be described thus: Half-life in culture medium was determined. Type of data set: ADME. The method, boiled down: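 Compound (stock 10 mg/mL in acetonitrile/H2O 1:1) added to RPMI containing 20% FCS and incubated at 37 °C for up to 2 days. Ethanol added to stop the reaction, then centrifugation and RP-HPLC of the supernatant. Half-life taken from least-squares linear regression of log inhibitor concentration versus time, at least five points.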

Data set [5] can be described thus: Half-life in human plasma was determined. Type of data set: ADME. The method, boiled down:
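Compound incubated with human plasma (0.6 mL in 1.5 mL total) in 10 mM Tris-HCl pH 7.5 at 37 °C for up to 360 min. Ethanol added to stop the reaction, then centrifugation and RP-HPLC of the supernatant. Half-life taken from least-squares regression of log concentration versus time, minimum five points.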

Non-standard residues stand in square brackets, D forms with d. Residues, ends and D or L forms follow the SMILES beside them. ξ: configuration not given here. *: point of attachment. Fmoc = O=C(OCC1c2ccccc2-c2ccccc21)*; Cbz = O=C(OCc1ccccc1)*; ξNle = CCCCC(N)C(=O)O; NHBn = c1ccc(CN*)cc1 A value given as a limit tells only on which side of the number the result lay.

As to `CC(C)C[C@H](NC(=O)OCc1ccccc1)C(=O)N[C@@H](CO)C(=O)N[C@@H](CC(C)C)C(=O)NCc1ccccc1` (HELM PEPTIDE1{[O=C(OCc1ccccc1)[*:2]].L.S.L.[c1ccc(CN[*:1])cc1]}$$$$V2.0), the 50% inhibitory concentration (IC50) against Proteasome [1] is > 20 µM; on Proteasome [2], 15.8 µM; in the data set with Proteasome [3], > 20 µM.
For `CCCCC(NC(=O)OCC1c2ccccc2-c2ccccc21)C(=O)N[C@@H](CO)C(=O)N[C@@H](CC(C)C)C(=O)NCc1ccccc1` (stereo partly drawn) (Fmoc-[ξNle]-Ser-Leu-NHBn), the concentration for half-maximal inhibition (IC50) against Proteasome [1], against Proteasome [2] and in the data set with Proteasome [3] was > 20 µM each time.
For `CC(C)C[C@H](NC(=O)[C@H](CO)NC(=O)[C@H](C)NC(=O)OCC1c2ccccc2-c2ccccc21)C(=O)NCc1ccccc1` (HELM PEPTIDE1{[O=C(OCC1c2ccccc2-c2ccccc21)[*:2]].A.S.L.[c1ccc(CN[*:1])cc1]}$$$$V2.0), the IC50 at Proteasome [1], against Proteasome [2] and with Proteasome [3] was > 20 µM each time.
Take `CC[C@H](C)[C@H](NC(=O)OCc1ccccc1)C(=O)N[C@@H](CO)C(=O)N[C@@H](CC(C)C)C(=O)NCc1ccccc1` (HELM PEPTIDE1{[O=C(OCc1ccccc1)[*:2]].I.S.L.[c1ccc(CN[*:1])cc1]}$$$$V2.0): the IC50 against Proteasome [1], on Proteasome [2] and with Proteasome [3] was > 20 µM each time.
Turning to `CC(C)C[C@H](NC(=O)[C@H](CO)NC(=O)[C@H](C)NC(=O)OCc1ccccc1)C(=O)NCc1ccccc1` (HELM PEPTIDE1{[O=C(OCc1ccccc1)[*:2]].A.S.L.[c1ccc(CN[*:1])cc1]}$$$$V2.0), the IC50 against Proteasome [1], against Proteasome [2] and with Proteasome [3] was > 20 µM throughout.
Regarding `CC(C)C[C@H](NC(=O)[C@H](CO)NC(=O)[C@@H](NC(=O)OCc1ccccc1)C(C)C)C(=O)NCc1ccccc1` (HELM PEPTIDE1{[O=C(OCc1ccccc1)[*:2]].V.S.L.[c1ccc(CN[*:1])cc1]}$$$$V2.0), the half-maximal inhibitory concentration (IC50) was 3.73 µM against Proteasome [1], 9.46 µM on Proteasome [2] and > 20 µM in the data set with Proteasome [3].
In the same order, the values of `CC(C)C[C@H](NC(=O)[C@H](CO)NC(=O)[C@@H](NC(=O)OCC1c2ccccc2-c2ccccc21)C(C)C)C(=O)NCc1ccccc1` (HELM PEPTIDE1{[O=C(OCC1c2ccccc2-c2ccccc21)[*:2]].V.S.L.[c1ccc(CN[*:1])cc1]}$$$$V2.0) are 5.91 µM, 13.6 µM and > 20 µM.
In the same order, the values of `CC(C)C[C@H](NC(=O)OCC1c2ccccc2-c2ccccc21)C(=O)N[C@@H](CC(C)C)C(=O)N[C@@H](CC(C)C)C(=O)NCc1ccccc1` (HELM PEPTIDE1{[O=C(OCC1c2ccccc2-c2ccccc21)[*:2]].L.L.L.[c1ccc(CN[*:1])cc1]}$$$$V2.0) are 12.2 µM, 10.7 µM and > 20 µM.
Turning to `CC(C)C[C@H](NC(=O)OCC1c2ccccc2-c2ccccc21)C(=O)N[C@@H](CO)C(=O)N[C@@H](CC(C)C)C(=O)NCc1ccccc1` (HELM PEPTIDE1{[O=C(OCC1c2ccccc2-c2ccccc21)[*:2]].L.S.L.[c1ccc(CN[*:1])cc1]}$$$$V2.0), the IC50 against Proteasome [1], against Proteasome [2] and with Proteasome [3] was > 20 µM in each case.
With `CC(C)C[C@H](NC(=O)[C@H](CO)NC(=O)[C@H](Cc1ccccc1)NC(=O)C1=CCCNC1)C(=O)NCc1ccccc1`, the values for the IC50 against Proteasome [1], against Proteasome [2] and in the data set on Proteasome [3] were 1.23 µM, 2.93 µM and > 20 µM, respectively. Also, the half-life in data set [4] and in data set [5] was > 6 h each time.
For the compound `CC(C)C[C@H](NC(=O)OCc1ccccc1)C(=O)N[C@@H](CC(C)C)C(=O)N[C@@H](CC(C)C)C(=O)NCc1ccccc1` (HELM PEPTIDE1{[O=C(OCc1ccccc1)[*:2]].L.L.L.[c1ccc(CN[*:1])cc1]}$$$$V2.0), the results for the 50% inhibitory concentration (IC50) on Proteasome [1], against Proteasome [2] and in the data set with Proteasome [3] were 9.51 µM, 8.93 µM and > 20 µM, respectively.
For `CC(C)C[C@H](NC(=O)[C@H](CO)NC(=O)[C@@H](NC(=O)C1=CCCNC1)C(C)C)C(=O)NCc1ccccc1`, the IC50 on Proteasome [1] was 0.52 µM; against Proteasome [2], 2.16 µM; in the data set on Proteasome [3], > 20 µM. Besides, the half-life in data set [4] and in data set [5] was > 6 h throughout.
As for `CCCCC(NC(=O)OCc1ccccc1)C(=O)N[C@@H](CO)C(=O)N[C@@H](CC(C)C)C(=O)NCc1ccccc1` (stereo partly drawn) (Cbz-[ξNle]-Ser-Leu-NHBn), the IC50 was > 20 µM on Proteasome [1], 18.2 µM against Proteasome [2] and > 20 µM in the data set with Proteasome [3].
For `CC(C)C[C@H](NC(=O)[C@H](CO)NC(=O)[C@H](Cc1ccccc1)NC(=O)OCC1c2ccccc2-c2ccccc21)C(=O)NCc1ccccc1`, the IC50 at Proteasome [1] amounted to 11 µM; at Proteasome [2], 12.9 µM; in the data set on Proteasome [3], 19.1 µM.
Regarding `CC(C)C[C@H](NC(=O)C1=CCCNC1)C(=O)N[C@@H](CC(C)C)C(=O)N[C@@H](CC(C)C)C(=O)NCc1ccccc1`, the results for the IC50 against Proteasome [1], on Proteasome [2] and with Proteasome [3] were 1.41 µM, 2.57 µM and > 20 µM, respectively. In addition, the half-life in data set [4] is > 6 h; in data set [5], 4.92 h.
As to `CC[C@H](C)[C@H](NC(=O)OCC1c2ccccc2-c2ccccc21)C(=O)N[C@@H](CO)C(=O)N[C@@H](CC(C)C)C(=O)NCc1ccccc1` (HELM PEPTIDE1{[O=C(OCC1c2ccccc2-c2ccccc21)[*:2]].I.S.L.[c1ccc(CN[*:1])cc1]}$$$$V2.0), the IC50 against Proteasome [1], against Proteasome [2] and in the data set on Proteasome [3] was > 20 µM throughout.
On to `CC(C)C[C@H](NC(=O)[C@H](CO)NC(=O)[C@@H]1CCCN1C(=O)OCC1c2ccccc2-c2ccccc21)C(=O)NCc1ccccc1` (HELM PEPTIDE1{[O=C(OCC1c2ccccc2-c2ccccc21)[*:2]].P.S.L.[c1ccc(CN[*:1])cc1]}$$$$V2.0), for which the IC50 at Proteasome [1], against Proteasome [2] and with Proteasome [3] was > 20 µM in each case.
In the case of `CC(C)C[C@H](NC(=O)[C@H](CO)NC(=O)[C@H](Cc1ccccc1)NC(=O)OCc1ccccc1)C(=O)NCc1ccccc1`, the IC50 on Proteasome [1] stood at 2.18 µM; against Proteasome [2], 4.82 µM; with Proteasome [3], 17.6 µM.
